One block for each compound: values may come before it. Where no end group is shown, it is not given here. The star is where a group is joined. Crotonyl(E) = C/C=C/C(=O)*
Columns and labels:
GAS41 [1] = molecular target: T1, GAS41 (Homo sapiens, UniProt O95619); assay: Competitive peptide pulldown, GAS41 with H3K27ac; type: binding; conditions: 20 μM compound
AF9 = molecular target: T2, AF9 (Homo sapiens, UniProt P42568); assay: Competitive peptide pulldown, AF9 with H3K9ac; type: binding; conditions: 20 μM compound
T2 sequence (P42568 1-145): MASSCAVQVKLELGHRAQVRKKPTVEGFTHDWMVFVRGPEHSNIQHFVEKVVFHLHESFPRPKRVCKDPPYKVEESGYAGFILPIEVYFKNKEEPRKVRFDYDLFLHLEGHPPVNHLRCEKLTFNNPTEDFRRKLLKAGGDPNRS

GAS41 YEATS domain = GAS41 YEATS domain (Homo sapiens, UniProt O95619); assay: AlphaScreen assay, GAS41 YEATS / H3K27ac peptide; type: binding
YEATS2 YEATS domain = molecular target: T3, YEATS2 YEATS domain (Homo sapiens, UniProt Q9ULM3); assay: AlphaScreen assay, YEATS2 YEATS / H3K27cr peptide; type: binding
T3 sequence (Q9ULM3 201-332): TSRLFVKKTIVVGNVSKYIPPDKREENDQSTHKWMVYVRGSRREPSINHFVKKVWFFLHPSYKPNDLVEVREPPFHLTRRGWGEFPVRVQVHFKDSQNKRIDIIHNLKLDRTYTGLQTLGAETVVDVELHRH

YEATS2 = molecular target: T4, YEATS2 (Homo sapiens, UniProt Q9ULM3); assay: Competitive peptide pulldown, YEATS2 with H3K27cr; type: binding; conditions: 20 μM compound
T4 sequence (Q9ULM3 201-332): T3 sequence (Q9ULM3 201-332)

ENL = molecular target: T5, ENL (Homo sapiens, UniProt Q03111); assay: Competitive peptide pulldown, ENL with H3K9ac; type: binding
T5 sequence (Q03111 1-145): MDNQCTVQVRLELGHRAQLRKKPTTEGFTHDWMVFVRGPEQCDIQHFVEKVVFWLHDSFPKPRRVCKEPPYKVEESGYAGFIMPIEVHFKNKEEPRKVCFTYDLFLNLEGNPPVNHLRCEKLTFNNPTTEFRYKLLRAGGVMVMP

AF9 proteins = molecular target: T6, AF9 proteins (Homo sapiens, UniProt P42568); assay: Cellular thermal shift assay; type: cell-based; conditions: HeLa cells, 20 μM, 5 h
T6 sequence (P42568 1-568): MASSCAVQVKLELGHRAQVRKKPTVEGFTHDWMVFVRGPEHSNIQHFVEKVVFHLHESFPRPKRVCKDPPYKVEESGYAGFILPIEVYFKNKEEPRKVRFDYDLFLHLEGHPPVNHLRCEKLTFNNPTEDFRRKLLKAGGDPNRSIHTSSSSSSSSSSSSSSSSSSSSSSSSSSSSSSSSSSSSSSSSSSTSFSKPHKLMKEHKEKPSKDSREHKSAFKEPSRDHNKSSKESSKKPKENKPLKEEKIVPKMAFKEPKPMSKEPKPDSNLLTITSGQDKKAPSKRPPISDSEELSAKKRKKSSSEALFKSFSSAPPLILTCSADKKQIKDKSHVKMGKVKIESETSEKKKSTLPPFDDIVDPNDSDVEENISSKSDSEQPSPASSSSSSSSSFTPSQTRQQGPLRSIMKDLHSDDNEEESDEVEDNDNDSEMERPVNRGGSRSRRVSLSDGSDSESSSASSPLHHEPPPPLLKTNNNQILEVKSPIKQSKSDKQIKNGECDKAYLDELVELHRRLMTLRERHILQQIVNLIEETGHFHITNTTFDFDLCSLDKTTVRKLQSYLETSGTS
In short: (§1)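 Cells were incubated with 20 µM test compound for 5 h, washed three times in PBS and resuspended in PBS with protease inhibitors (about 3 million cells per aliquot). Aliquots were heated 3 min at the indicated temperatures, then held 2 min at room temperature. Cells were lysed with NP40/glycerol/DTT buffer plus three liquid-nitrogen/37 °C freeze-thaw cycles, and cleared at 13,000 rpm, 4 °C, 10 min. Soluble protein was read by western blot.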

MV4;11 cells [2] = assay: Combinatorial treatment of compound 7 and JQ1, MV4; type: cell-based, human; conditions: 7 0 to 20 μM, JQ1 0–200 nM, Combenefit
In short: (§2)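 Leukaemia cells kept in RPMI-1640 with 10% FBS were given DMSO, test compound, JQ1, or the two combined at a concentration matrix for 6 days. Viability was read by CellTiter-Glo luminescence as % surviving relative to DMSO. Drug interaction was scored as synergy using Combenefit.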

MOLM13 cells = assay: Combinatorial treatment of compound 7 and JQ1, MOLM13; type: cell-based, human; conditions: 7 0 to 20 μM, JQ1 0–200 nM, Combenefit
In short: as §2

ENL YEATS domain [3] = molecular target: T7, ENL YEATS domain (Homo sapiens, UniProt Q03111); assay: 1H,15N HSQC NMR titration of ENL YEATS domain; type: binding; conditions: 15N-labelled His-ENL, ligand titrated
T7 sequence (Q03111 1-148): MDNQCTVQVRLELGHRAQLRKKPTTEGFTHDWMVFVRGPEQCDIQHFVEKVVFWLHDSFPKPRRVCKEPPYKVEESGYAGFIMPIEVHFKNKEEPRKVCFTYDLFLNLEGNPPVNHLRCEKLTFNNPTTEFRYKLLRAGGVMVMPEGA
In short: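 15N-labelled YEATS domain was expressed in E. coli Rosetta-2 (DE3) pLysS in NH4Cl minimal medium (0.5 mM IPTG, 18 h, 16 °C) and purified by Ni-NTA then size exclusion. 1H,15N HSQC spectra were recorded at 298 K, 600 MHz, on 0.2 mM protein in 25–50 mM Tris-HCl pH 7.5, 150 mM NaCl, 0.2 mM TCEP, 10% D2O. Test compound or H3K27cr peptide (aa 22–31) was added stepwise at set protein:ligand molar ratios.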

Caco-2 cell monolayers = assay: Caco-2 cell permeability assay; type: in vitro ADME; conditions: 10 μM, 2 hours, A-B direction
In short: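 Flux was measured across polarised Caco-2 monolayers in triplicate, with ranitidine, talinolol and warfarin as controls. Apparent permeability (Papp) was calculated for the apical-to-basolateral direction.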

MV4;11 cells [4] = assay: Cell growth inhibition assay; type: cell-based, human; conditions: compared with MOLM13 (5 and 10 μM), 3 days
GAS41 [5] = molecular target: T1, GAS41; assay: Cellular thermal shift assay; type: cell-based; conditions: MV4;11 and MOLM13 cells, 20 μM, 5 h, vs DMSO
In short: as §1

U2OS cells = assay: Cell growth inhibition assay; type: cell-based, human; conditions: even at 50 μM, ENL-independent cell line
ENL protein = molecular target: T8, ENL protein (Homo sapiens, UniProt Q03111); assay: Cellular thermal shift assay; type: cell-based; conditions: 20 μM, 5 h
T8 sequence (Q03111 1-559): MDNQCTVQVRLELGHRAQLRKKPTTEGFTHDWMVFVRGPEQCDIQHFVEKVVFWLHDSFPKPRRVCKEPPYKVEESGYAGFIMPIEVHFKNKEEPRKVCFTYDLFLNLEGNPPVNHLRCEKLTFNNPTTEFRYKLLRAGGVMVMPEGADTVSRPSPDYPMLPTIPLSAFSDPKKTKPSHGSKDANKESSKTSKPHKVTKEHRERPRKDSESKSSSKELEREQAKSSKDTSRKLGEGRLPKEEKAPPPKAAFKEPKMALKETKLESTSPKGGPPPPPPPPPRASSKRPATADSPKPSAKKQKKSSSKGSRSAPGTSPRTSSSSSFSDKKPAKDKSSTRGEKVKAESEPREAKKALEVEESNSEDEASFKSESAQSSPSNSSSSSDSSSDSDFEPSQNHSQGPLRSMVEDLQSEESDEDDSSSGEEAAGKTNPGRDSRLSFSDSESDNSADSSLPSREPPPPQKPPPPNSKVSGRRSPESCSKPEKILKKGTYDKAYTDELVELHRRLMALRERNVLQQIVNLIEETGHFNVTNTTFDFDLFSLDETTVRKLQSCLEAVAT
In short: as §1

HOXA9 gene expression = assay: qRT-PCR of HOXA9 gene expression in MOLM13 cells; type: cell-based, human
In short: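 MOLM13 cells were treated with test compound or DMSO. Total RNA was extracted and reverse-transcribed, and HOXA9 was quantified by SYBR Green real-time PCR. Expression was normalised to GAPDH by the comparative Ct method; mean ± SEM, n = 3, two-tailed Student's t test.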

ENL YEATS domain [6] = molecular target: T9, ENL YEATS domain (Homo sapiens, UniProt Q03111); assay: AlphaScreen assay, His-ENL YEATS / biotin-H3K9ac interaction; type: binding; conditions: SAR comparison with 11 or 6
T9 sequence (Q03111 1-145): T5 sequence (Q03111 1-145)

T1 sequence (O95619 whole entry): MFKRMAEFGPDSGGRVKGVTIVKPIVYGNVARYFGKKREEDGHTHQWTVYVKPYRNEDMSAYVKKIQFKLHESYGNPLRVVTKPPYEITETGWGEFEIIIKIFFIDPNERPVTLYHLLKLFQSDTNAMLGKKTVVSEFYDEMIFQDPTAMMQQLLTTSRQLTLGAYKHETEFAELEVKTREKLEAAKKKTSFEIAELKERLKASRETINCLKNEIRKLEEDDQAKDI
GAS41 YEATS domain, sequence (O95619 whole entry, the tested form may be a part): as the sequence (O95619 whole entry) above

Compound: CSc1ccc(CNC(=O)c2ccc3nncn3c2)cc1 [compound 1]
inhibition of GAS41 binding to acylated histone peptide (GAS41 [1]): none of these compounds showed notable inhibition | inhibition of AF9 binding to acylated histone peptide (AF9): none of these compounds showed notable inhibition | inhibition of GAS41 YEATS domain (IC50 measurement) (GAS41 YEATS domain): no detectable inhibition | inhibition of YEATS2 YEATS domain (IC50 measurement) (YEATS2 YEATS domain): no detectable inhibition | inhibition of YEATS2 binding to acylated histone peptide (YEATS2): none of these compounds showed notable inhibition | inhibition of ENL binding to H3K9ac (ENL; 5 μM compound): strongly inhibited

Compound: CN(C)Cc1ccc(CNC(=O)c2ccc3nncn3c2)cc1 [compound 7, N-(4-((dimethylamino)methyl)benzyl)-[1,2,4]triazolo[4,3-a]pyridine-6-carboxamide]
thermal stability of AF9 protein (CETSA) (AF9 proteins): stabilized ENL but not AF9 proteins | inhibition of GAS41 binding to acylated histone peptide (GAS41 [1]): none of these compounds showed notable inhibition | interaction with JQ1 in killing leukemia cells (MV4;11 cells [2]): synergistic effect | interaction with JQ1 in killing leukemia cells (MOLM13 cells): synergistic effect | chemical shift perturbations, exchange regime on the NMR timescale (ENL YEATS domain [3]): intermediate to slow exchange regime | Caco-2 permeability (Caco-2 cell monolayers): comparable to 11 | inhibition of AF9 binding to acylated histone peptide (AF9): none of these compounds showed notable inhibition | inhibition of MV4;11 cell growth (MV4;11 cells [4]): about double amounts of the compound were needed to achieve similar levels of inhibition | thermal stability of GAS41 protein (CETSA) (GAS41 [5]): little or no difference | response of U2OS cell growth to treatment (U2OS cells): little or no response | thermal stability of ENL protein (CETSA) (ENL protein; HeLa cells): stabilized ENL | thermal stability of ENL protein (CETSA) (ENL protein; MV4;11 and MOLM13 cells, vs DMSO): bound and stabilized ENL proteins | lowest drug concentration effectively suppressing HOXA9 gene expression (HOXA9 gene expression): 2.5 µM | inhibition of YEATS2 binding to acylated histone peptide (YEATS2): none of these compounds showed notable inhibition | inhibition of ENL binding to H3K9ac (ENL; 5 μM compound): strongly inhibited

Compound: O=C(NCc1ccc(CN2CCC2)cc1)c1ccc2nncn2c1 [compound 11, N-(4-(azetidin-1-ylmethyl)benzyl)-[1,2,4]triazolo[4,3-a]pyridine-6-carboxamide]
inhibition of GAS41 binding to acylated histone peptide (GAS41 [1]): none of these compounds showed notable inhibition | inhibition of AF9 binding to acylated histone peptide (AF9): none of these compounds showed notable inhibition | inhibition of YEATS2 binding to acylated histone peptide (YEATS2): none of these compounds showed notable inhibition | inhibition of ENL binding to H3K9ac (ENL; 1 μM compound): strongly inhibited

Compound: O=C(NCc1cccc(CN2CCC2)c1)c1ccc2nncn2c1 [compound 15, N-(3-(azetidin-1-ylmethyl)benzyl)-[1,2,4]triazolo[4,3-a]pyridine-6-carboxamide]
inhibition potency compared with parent compound (ENL YEATS domain [6]): did not result in any increase of potency

Continued, in another order:

inhibition potency compared with parent compound (ENL YEATS domain [6]): greatly reduced the inhibition potency
Compound: CC(NC(=O)c1ccc2nncn2c1)c1ccc(CN2CCC2)cc1 (centres unmarked) [compound 16, N-(1-(4-(azetidin-1-ylmethyl)phenyl)ethyl)-[1,2,4]triazolo[4,3-a]pyridine-6-carboxamide]

inhibition of ENL binding to H3K9ac (ENL; 1 μM compound): strongly inhibited
Compound: O=C(NCc1ccc(CNc2ncc(F)cn2)cc1)c1ccc2nncn2c1 [compound 24, N-(4-(((5-fluoropyrimidin-2-yl)amino)methyl)benzyl)-[1,2,4]triazolo[4,3-a]pyridine-6-carboxamide]
inhibition of GAS41 binding to acylated histone peptide (GAS41 [1]): none of these compounds showed notable inhibition | inhibition of AF9 binding to acylated histone peptide (AF9): none of these compounds showed notable inhibition | inhibition of YEATS2 binding to acylated histone peptide (YEATS2): none of these compounds showed notable inhibition

chemical shift perturbations, exchange regime on the NMR timescale (ENL YEATS domain [3]): intermediate to fast exchange regime
Compound: H3K27cr peptide: histone H3 residues 22–31 with a crotonylation at K27 (TKAARK(Crotonyl(E))SAPA; UniProt P68431 23-32, looked up, fragment) [reference compound]

Source: paper PMC8486320 (Journal of medicinal chemistry, 2021)
